{"data": "Assay results collected from several papers", "observed": "cell growth or viability", "note": "Lines come from different studies, so protocols differ."}
{"SMILES": "Cc1cc(=O)oc2ccc(-c3cc(-c4cccc(Cl)c4)nc(N)n3)c(O)c12", "cell line": "KB", "technique": "MTT", "tested at": "32 µg/mL", "time": "72 h", "quantity": "inhibition", "value": "16%"}
{"SMILES": "COC(=O)COc1ccc(NC(=O)C2(c3cccc(Br)c3)CC2)c(C)c1", "cell line": "U-937", "technique": "ATP luminescence", "time": "72 h", "quantity": "GI50", "value": "3.2 µM"}
{"SMILES": "Oc1ccc(Nc2nc(-c3ccc(Cl)cc3)cs2)cc1", "cell line": "UACC-903", "technique": "MTS", "time": "48 h", "quantity": "IC50", "value": "59.1 µM"}
{"SMILES": "COC(=O)COc1ccc(NC(=O)C2(c3ccc(Cl)cc3)CC2)c(C)c1", "cell line": "U-937", "technique": "ATP luminescence", "time": "72 h", "quantity": "GI50", "value": "6 µM"}
{"SMILES": "Cn1nnc2c(C(N)=O)ncn2c1=O", "cell line": "SNU1", "quantity": "EC50", "value": "243 µM"}
{"SMILES": "CC#CC(=O)N1CC[C@@H](n2cc(-c3ccc(Oc4c(F)cccc4F)cc3)c3c(N)n[nH]c(=O)c32)C1", "cell line": "MINO", "technique": "ATP luminescence", "time": "72 h", "quantity": "GI50", "value": "5.18 µM"}
{"SMILES": "C=CC(=O)N1CCN(c2cc(-c3noc([C@@]4(C)CCCc5sc(N)c(C#N)c54)n3)nc(N3CCN(C)C[C@@H]3C)c2)CC1", "cell line": "LS-513", "time": "5 days", "quantity": "EC50", "value": "4.7 µM"}
{"SMILES": "Cc1cc(=O)oc2ccc(-c3cc(-c4ccc(Cl)cc4)nc(N)n3)c(O)c12", "cell line": "KB", "technique": "MTT", "tested at": "32 µg/mL", "time": "72 h", "quantity": "inhibition", "value": "54%"}
{"SMILES": "COC(=O)COc1cccc(NC(=O)C2(c3cccc(Br)c3)CC2)c1", "cell line": "U-937", "technique": "ATP luminescence", "time": "72 h", "quantity": "GI50", "value": "3.5 µM"}
{"SMILES": "Cc1cc(=O)oc2ccc(-c3cc(-c4ccccc4)nc(N)n3)c(O)c12", "cell line": "KB", "technique": "MTT", "tested at": "8 µg/mL", "time": "72 h", "quantity": "inhibition", "value": "0%"}
{"SMILES": "COC(=O)COc1ccc(NC(=O)C2(c3ccccc3)CC2)cc1Br", "cell line": "U-937", "technique": "ATP luminescence", "time": "72 h", "quantity": "GI50", "value": "6.1 µM"}
{"SMILES": "Cc1cc(=O)oc2ccc(-c3cc(-c4cccs4)nc(N)n3)c(O)c12", "cell line": "KB", "technique": "MTT", "tested at": "128 µg/mL", "time": "72 h", "quantity": "inhibition", "value": "17%"}
{"SMILES": "COc1cc(Nc2nccc(-c3cnn4nc(OC)ccc34)n2)cc(C(F)(F)F)c1", "cell line": "SNU1", "technique": "ATP luminescence", "quantity": "IC50", "value": "0.19 µM"}
